Series [1] has as its system A704. The experiment in a line: Coadjutant activity against multidrug resistance in human A704 cells assessed as potentiation of vincristine-induced cell growth inhibition by measuring cell growth at 4 uM incubated for 72 hrs in presence of 0.02 to 20 uM vincristine by SiR-DNA/CellTox Green Dye based fluorescence analysis. Set-up: scale not given: the % may be the effect or the level left. The format is functional. In outline:
(§1)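 Growth by live-cell imaging: 500 cells/well plated with SiR-DNA and CellTox Green dye; serial dilutions in phenol-red-free complete medium added next day. Imaged at addition and at 72 h. Live cells = SiR-DNA nuclei minus CellTox-positive dead cells; percentage growth calculated. Three technical replicates; two-tailed t-test. Inhibitor paired with anticancer drug at fixed or scaled levels.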

The target of series [2] is T1, ATP-dependent translocase ABCB1 (Homo sapiens, UniProt P08183). The experiment in a line: Inhibition of P-gp in human HCT-15 cells assessed as increase in green fluorescence intensity at 0.1 to 1 uM incubated for 15 mins followed by incubation with EFFLUX-ID Green Detection Reagent and Hoeschst-33342 dye and measured after 30 mins by fluorescence analysis. To be noted: hct-15, 0.25 h, dose 0.1-1 µM. Format: cell-based. The gist of the method: (§2)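 5000 cells/well in phenol-red-free medium plated 24 h before; compounds 0.1, 1, 10 µM for 15 min, then EFLUXX-ID Green reagent (1:200) plus Hoechst-33342 1 µg/mL, 30 min 37 °C. Widefield imaging; median green intensity from 250 cells per well normalized to untreated wells. Mean ± SD of three wells; one-tailed t-test.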

For series [3], the system named is A498. Briefly: Coadjutant activity against multidrug resistance in human A498 cells assessed as potentiation of vincristine-induced cell growth inhibition at 0.25 to 4 uM incubated for 72 hrs in presence of 0.2 uM vincristine by SiR-DNA/CellTox Green Dye based fluorescence analysis. To be noted: dose 0.25-4 µM. The format is functional. The gist of the method: as §1

The subject of series [4] is SK-HEP1. Briefly: Coadjutant activity against multidrug resistance in human SK-HEP1 cells assessed as potentiation of vincristine-induced cell growth inhibition at 4 uM incubated for 72 hrs in presence of 0.02 to 20 uM vincristine by SiR-DNA/CellTox Green Dye based fluorescence analysis. Format: functional. In outline: as §1
The test system of another series is MeWo. The experiment in a line: Coadjutant activity against multidrug resistance in human MeWo cells assessed as potentiation of vincristine-induced cell growth inhibition at 4 uM incubated for 72 hrs in presence of 0.02 to 20 uM vincristine by SiR-DNA/CellTox Green Dye based fluorescence analysis. Format: functional. In outline:
as §1

Series [5] relates to HuP-T3. The experiment in a line: Coadjutant activity against multidrug resistance in human Hup-T3 cells assessed as potentiation of cisplatin-induced cell growth inhibition at 4 uM incubated for 72 hrs in presence of 0.1 to 100 uM cisplatin by SiR-DNA/CellTox Green Dye based fluorescence analysis. The format is functional. In outline:
(§3)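 Cisplatin co-treatment, 72 h imaging growth assay (SiR-DNA nuclei minus CellTox Green dead cells, 500 cells/well, phenol-red-free medium). Combinations: inhibitor fixed with cisplatin 0.1–100 µM, or cisplatin fixed at 0.25 µM with inhibitor 0.25–4 µM. Three technical replicates, mean ± SD; two-tailed t-test.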

Series [6] concerns the target T1, ATP-dependent translocase ABCB1. The experiment in a line: Inhibition of P-gp in human A498 cells assessed as increase in green fluorescence intensity at 0.1 to 10 uM incubated for 15 mins followed by incubation with EFFLUX-ID Green Detection Reagent and Hoeschst-33342 dye and measured after 30 mins by fluorescence analysis. Format: cell-based. To be noted: a498, 0.25 h, dose 0.1-10 µM. The gist of the method: as §2

For series [7], the system named is A498. The experiment in a line: Coadjutant activity against multidrug resistance in human A498 cells assessed as potentiation of vincristine-induced cell growth inhibition by measuring cell growth at 4 uM incubated for 72 hrs in presence of 0.02 to 20 uM vincristine by SiR-DNA/CellTox Green Dye based fluorescence analysis. The format is functional. The arrangement: scale not given: the % may be the effect or the level left. The gist of the method: as §1

Series [8] has as its target T1, ATP-dependent translocase ABCB1. Briefly: Inhibition of P-gp in human CAKI-2 cells assessed as increase in green fluorescence intensity at 0.1 to 10 uM incubated for 15 mins followed by incubation with EFFLUX-ID Green Detection Reagent and Hoeschst-33342 dye and measured after 30 mins by fluorescence analysis. Format: cell-based. To be noted: caki-2, 0.25 h, dose 0.1-10 µM. The gist of the method:
as §2

A short description of series [9]: Cytotoxicity against human A498 cells assessed as inhibition of cell growth at 4 uM incubated for 72 hrs by SiR-DNA/CellTox Green Dye based fluorescence analysis relative to control. Format: toxicity. The gist of the method:
(§4)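 Single-agent control at 4 µM, no anticancer drug. 500 cells/well with SiR-DNA and CellTox Green; imaged at addition and 72 h. Live count = total nuclei minus dead cells, expressed as percent growth. Three technical replicates.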

The test system of another series is HGC-27. The experiment in a line: Coadjutant activity against multidrug resistance in human HGC-27 cells assessed as potentiation of vincristine-induced cell growth inhibition by measuring cell growth at 4 uM incubated for 72 hrs in presence of 0.02 to 20 uM vincristine by SiR-DNA/CellTox Green Dye based fluorescence analysis. Format: functional. The arrangement: scale not given: the % may be the effect or the level left. The gist of the method: as §1

Series [10] relates to HuP-T3. Briefly: Cytotoxicity against human Hup-T3 cells assessed as inhibition of cell growth at 4 uM incubated for 72 hrs by SiR-DNA/CellTox Green Dye based fluorescence analysis. The format is toxicity. To be noted: hup-t3, 72 h. In outline:
as §4

The subject of series [11] is SK-HEP1. The experiment in a line: Coadjutant activity against multidrug resistance in human SK-HEP1 cells assessed as potentiation of cisplatin-induced cell growth inhibition at 0.25 to 4 uM incubated for 72 hrs in presence of 0.25 uM cisplatin by SiR-DNA/CellTox Green Dye based fluorescence analysis. Format: functional. The note with it: dose 0.25-4 µM. The gist of the method: as §3

Series [12] has as its system U-87 MG. The experiment in a line: Cytotoxicity against human U-87 MG cells assessed as inhibition of cell growth at 4 uM incubated for 72 hrs by SiR-DNA/CellTox Green Dye based fluorescence analysis. The format is toxicity. To be noted: u-87mg atcc. In outline:
as §4

Series [13] can be described thus: Cytotoxicity against human HGC-27 cells assessed as inhibition of cell growth at 4 uM incubated for 72 hrs by SiR-DNA/CellTox Green Dye based fluorescence analysis relative to control. The format is toxicity. The gist of the method:
as §4

The subject of series [14] is A498. The experiment in a line: Coadjutant activity against multidrug resistance in human A498 cells assessed as potentiation of etoposide-induced cell growth inhibition at 4 uM incubated for 72 hrs in presence of 0.04 to 40 uM etoposide by SiR-DNA/CellTox Green Dye based fluorescence analysis. Format: functional. In outline:
as §1

Another series relates to HCT-116. The experiment in a line: Coadjutant activity against multidrug resistance in human HCT-116 cells assessed as potentiation of cisplatin-induced cell growth inhibition at 4 uM incubated for 72 hrs in presence of 0.1 to 100 uM cisplatin by SiR-DNA/CellTox Green Dye based fluorescence analysis. Format: functional. The gist of the method: as §3
The subject of series [15] is A704. Briefly: Coadjutant activity against multidrug resistance in human A704 cells assessed as potentiation of vincristine-induced cell growth inhibition at 0.25 to 4 uM incubated for 72 hrs in presence of 0.2 uM vincristine by SiR-DNA/CellTox Green Dye based fluorescence analysis. The format is functional. To be noted: dose 0.25-4 µM. In outline:
as §1

For series [16], the system named is U-87 MG. The experiment in a line: Coadjutant activity against multidrug resistance in human U-87 MG cells assessed as potentiation of vincristine-induced cell growth inhibition at 0.25 to 4 uM incubated for 72 hrs in presence of 0.2 uM vincristine by SiR-DNA/CellTox Green Dye based fluorescence analysis. To be noted: U-87MG ATCC, dose 0.25-4 µM. The format is functional. In outline: as §1

For another series, the system named is HT-29. Briefly: Coadjutant activity against multidrug resistance in human HT-29 cells assessed as potentiation of vincristine-induced cell growth inhibition at 4 uM incubated for 72 hrs in presence of 0.02 to 20 uM vincristine by SiR-DNA/CellTox Green Dye based fluorescence analysis. Format: functional. In outline: as §1

Each structure is given as a SMILES string. The source made the active and inactive calls. No cut-off for these calls is given here.

T1 sequence (P08183 whole entry): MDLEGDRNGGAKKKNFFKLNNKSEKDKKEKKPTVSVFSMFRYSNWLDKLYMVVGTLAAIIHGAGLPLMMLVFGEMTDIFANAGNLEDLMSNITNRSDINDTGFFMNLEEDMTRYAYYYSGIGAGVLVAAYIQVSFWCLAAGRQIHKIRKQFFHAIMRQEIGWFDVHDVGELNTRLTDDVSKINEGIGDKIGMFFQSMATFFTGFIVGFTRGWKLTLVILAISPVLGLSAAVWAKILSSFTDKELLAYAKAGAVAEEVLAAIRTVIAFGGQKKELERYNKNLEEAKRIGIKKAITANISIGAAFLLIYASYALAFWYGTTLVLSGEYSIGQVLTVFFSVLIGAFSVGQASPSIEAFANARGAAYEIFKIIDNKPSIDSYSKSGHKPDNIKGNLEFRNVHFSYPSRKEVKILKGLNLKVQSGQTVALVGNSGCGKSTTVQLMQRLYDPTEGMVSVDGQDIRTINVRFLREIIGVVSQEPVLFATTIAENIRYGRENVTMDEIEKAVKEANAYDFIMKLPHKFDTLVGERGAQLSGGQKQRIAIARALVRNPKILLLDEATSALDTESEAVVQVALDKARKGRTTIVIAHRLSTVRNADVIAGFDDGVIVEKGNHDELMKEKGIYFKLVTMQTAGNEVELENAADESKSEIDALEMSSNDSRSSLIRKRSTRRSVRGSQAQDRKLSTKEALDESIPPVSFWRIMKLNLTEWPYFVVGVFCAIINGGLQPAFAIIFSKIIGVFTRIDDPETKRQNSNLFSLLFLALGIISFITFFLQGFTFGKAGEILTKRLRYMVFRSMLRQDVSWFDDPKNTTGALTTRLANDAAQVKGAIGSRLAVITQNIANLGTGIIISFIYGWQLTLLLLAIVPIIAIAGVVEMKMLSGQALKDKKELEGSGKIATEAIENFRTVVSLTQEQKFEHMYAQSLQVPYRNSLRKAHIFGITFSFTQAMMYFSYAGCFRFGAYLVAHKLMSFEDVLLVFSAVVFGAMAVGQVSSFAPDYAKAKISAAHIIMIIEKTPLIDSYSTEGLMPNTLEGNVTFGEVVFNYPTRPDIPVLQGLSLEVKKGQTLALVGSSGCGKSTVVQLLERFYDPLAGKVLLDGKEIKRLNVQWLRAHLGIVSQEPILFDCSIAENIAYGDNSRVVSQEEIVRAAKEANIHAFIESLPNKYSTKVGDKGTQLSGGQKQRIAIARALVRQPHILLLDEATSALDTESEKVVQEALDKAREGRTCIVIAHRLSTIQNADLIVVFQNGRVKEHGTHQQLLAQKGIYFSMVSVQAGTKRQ

What is called inhibition is the percentage by which the read-out fell short of the control. On to `O=C(Nc1ccccc1)c1ccccc1OCc1nc2cc3cccnc3cc2nc1COc1ccccc1C(=O)Nc1ccccc1`, for which the Activity is 50% in the series on A704 [1]; 50% with A498 [7]; 50% with HGC-27; “Non-Toxic” in the series with HuP-T3 [10]; “Non-Toxic” in the series on U-87 MG [12]. In addition, the “inhibition (INH)” value was “Dose-Dependent Effect” in series [2], “Not Active” in series [6] and “Active” in series [8]. In addition, the result in the series on A498 [3], in the series with SK-HEP1 [4], with MeWo, in the series on A498 [14], with A704 [15] and with U-87 MG [16] was Active. For the same compound, the result in the series with HT-29 was Active. The outcome in the series with HuP-T3 [5], in the series with SK-HEP1 [11] and with HCT-116 was inactive. The inhibition at 72 h, 4 µM in series [9] is 20%; in series [13] it was 40%.
